B1: tRNA (parent)
chain: GUUCCGUUGGCGUAAUGGUAACGCGUCUCCCUCCUAAGGAGAAGACUGCGGGUUCGAGUCCCGUACGGAACG

Fewer inactive variants are shown than the library holds. Some results are limits rather than exact numbers.

For 167 variants, yeast fitness results are on record in the RNAGym collection of RNA variant scans (doi:10.1126/science.aae0568).

The variants in the series derive from B1. As to the kind of experiment: yeast fitness relative to wild type (ratio to wild type); higher = fitter; tRNA-Arg(CCU), competitive growth, 37 C, YPD. The procedure, abridged: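 The tRNA-Arg(CCU) gene variants were made by chemical synthesis with a 3% per-site mutation rate at 69 sites and inserted at the native genomic locus of Saccharomyces cerevisiae. After pooling, the strains were competed in YPD at 37°C for 24 hours in six parallel replicates. Gene amplicons from the start population and each end population were read by 100-nucleotide paired-end sequencing, and Darwinian fitness relative to wild type was taken from genotype frequency changes. Genotypes needed ≥ 100 starting reads, and estimates < 0.5 were set to 0.5.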
As to G6C G51C G68C, the yeast fitness was 0.562.
Under G6C U16A G23C C60U stands 0.625; under G6C G39C A45U C61U, no more than 0.5.
As for G6C U7G G17C U53A, the figure is no more than 0.5.
For G6C U28C C30A G39A, the yeast fitness was no more than 0.5.
On to U7A A20G C31U A57G A70C, for which the yeast fitness was no more than 0.5.
As for U7A A14U A20C U28C C46U G58A, the yeast fitness is no more than 0.5.
Take U7A A15G G18A: the yeast fitness was determined as 0.669.
As for G6C U13C C46A, the figure is 0.627; as for U7A C11A C30U U32A, no more than 0.5.
Turning to U7A A45C U47C C55U A65C A69C, the yeast fitness is no more than 0.5.
As for G6C G38C C60A, the figure is no more than 0.5; as for U7A A20C G58A G63A, no more than 0.5; as for G6C U13A, 0.718.
Under G6C G38C C46A G67U stands no more than 0.5; under G6C U7C, 0.757.
In the case of G6C U53A C60A, the yeast fitness was no more than 0.5.
As for G6C U19G A43U G58C C66A, the yeast fitness was no more than 0.5.
As for U7A A20G C29U A57C, the figure is no more than 0.5; as for G6C U7C A21U G44A, no more than 0.5.
Regarding G6C U28A C33G, the yeast fitness is no more than 0.5.
With G6C U7A A21C A37C U47C A69C, the yeast fitness is no more than 0.5.
Under U7A A69U stands 0.759; under G6C U13C C24A C27G A36U, no more than 0.5; under G6U C62U, 0.831.
For the variant G6C G63C A69G, the yeast fitness was no more than 0.5.
On to G6C G50A A70U, for which the yeast fitness is 0.633.
Under U7A A36C G56A stands no more than 0.5; under U7A A21C C33A A45U, 0.616; under G6C U8C C11U U19C A20U A42C A65C A69U, no more than 0.5.
Under G6C G68C stands 0.874.
As for U7A A20C U26A, the figure is no more than 0.5; as for U7A A14C A20G C66G, no more than 0.5.
Consider U7A A20G C29A, for which the yeast fitness came to 0.544.
As for G6C U13G G18A C55A, the figure is 0.514; as for G6C U19C U32A A42C, no more than 0.5; as for U7A A21C C29U A37G C55U A70U, 0.55.
U7A A36U: the yeast fitness came out at 0.607.
Under U7A A14G U28G C30U stands no more than 0.5; under U7A A70C, 0.817.
As for U7A A20U, the yeast fitness came out at 0.776.
Under G6C U32A G41A C46U stands no more than 0.5.
Under G6C U7C C34G C55U stands no more than 0.5; under G6C U8C A42G C46U C55G A65U, no more than 0.5; under G6C U7A C34U C61U, 0.658.
On to G6C U35A G44C, for which the yeast fitness is 0.569.
For the variant G6C G50A A69U, the yeast fitness turned out to be 0.682.
Take U7A A21U A45C: the yeast fitness is no more than 0.5.
As for G6C U16A G18C C22G, the figure is 0.615; as for U7A A20C A21G G23A A70U, no more than 0.5.
Under G6C U59A C60U stands no more than 0.5; under U7A A40U A45G C46U, no more than 0.5.
Under G6C U7A C46U stands 0.577; under G6C U53C, 0.865; under U7A A20G C34A G44A C46U A70C, no more than 0.5.
Turning to G6C U35C, the yeast fitness came to 0.866.
Turning to U7A A36U U64C, the yeast fitness is no more than 0.5.
Take G6C U35C U59C: the yeast fitness is no more than 0.5.
As for U7A A20G C46G G63C G67C A69U, the figure is no more than 0.5; as for G6C U7C G9C C66U, 0.546.
Under U7A A15G G23A stands 0.638.
Under G6C U26C C31A G38C stands no more than 0.5; under G6C U8A G58C C61A, no more than 0.5.
For the variant G6C G56A, the yeast fitness stood at 1.03.
As to U7A A40C, the yeast fitness is 0.724.
As for U7A A40U, the figure is 0.714; as for U7A A15C C27A C61G, no more than 0.5; as for G6C U8A G51A A65U G67A, no more than 0.5.
Regarding G6C U7C C31G, the yeast fitness is no more than 0.5.
As for G6C U16G A20C G25A A43U G50A C55U, the figure is no more than 0.5; as for G6U A40G C49A C61G, no more than 0.5; as for U7A A20G A40U, no more than 0.5.
Consider G6C U53C A65G, for which the yeast fitness is no more than 0.5.
For U7A A15U, the yeast fitness came to 0.587.
As to G6C U16C C46G C62U C66U, the yeast fitness is no more than 0.5.
As for U7A A15C C27A U47C G58C, the figure is no more than 0.5; as for G6C U35A A43U C62U G68C, no more than 0.5; as for G6C U7G G17C G67A, no more than 0.5.
Under G6C G44C A65G A70C stands no more than 0.5; under G6C U16G G39C, no more than 0.5.
Under U7A A20U C55A C66U stands 0.894; under G6C U47A, 0.818; under U7A A21C C33A A45U A69U, no more than 0.5.
Turning to G6C U8A A45U U53C G67A A69C, the yeast fitness came to 0.775.
Under G6C U13C C31G C33A stands no more than 0.5; under G6C U47A C60G, no more than 0.5; under U7A A21C A36G G68C, no more than 0.5.
Under U7A A37U C49U C55U A57C C61U stands 0.934; under G6C U35A A40U G41C C49A, no more than 0.5.
Under G6C U7A G39C C55U A70G stands no more than 0.5; under G6C U13A C34A, no more than 0.5; under U7A A14G A65C, 0.662.
As for G6U G68C, the yeast fitness was 0.794.
Under U7A A15G G23A G63C stands 0.557.
Take G6C U8C G23C C30A A42C G48C G52C: the yeast fitness was no more than 0.5.
Under U7A A65U stands 0.996; under U7A A42G, 0.655; under G6U A40G C61A U64C, no more than 0.5.
For U7A A15U C30G A42C U59A C60U, the yeast fitness was no more than 0.5.
Under U7A A20C A21G G23A G56A stands no more than 0.5; under U7A A36C G51C, no more than 0.5; under G6C G52C A57U, no more than 0.5.
For U7A A21G C30G A36G C46G A57U, the yeast fitness was found to be 0.545.
Under G6C U8C C27U G48A A57G stands no more than 0.5; under G6C U8C G58C A69U, 0.528.
Under U7A A14G C31U G39C A40C A45U U47C G68C stands no more than 0.5.
As for G6C U7G G17C C60G, the figure is 0.574; as for U7A A21G C30G A36G C46G U54C A57U, no more than 0.5.
G6U U32A G56C: the yeast fitness was no more than 0.5.
Under G6C U13A U54A A57C stands no more than 0.5; under G6C G50C A69U, 0.554; under G6C G58C, 1.01.
On to G6C U16G C46A, for which the yeast fitness worked out at 0.599.
Regarding U7A A36U C60A U64C, the yeast fitness is no more than 0.5.
Under G6C U7G A43U A65C stands 0.825; under U7A A37C G51A G67A, no more than 0.5; under G6C G51A, 0.791.
As for U7A A14C G25A C30G C49U, the figure is 0.557.
On to G6U G18C C49G, for which the yeast fitness was no more than 0.5.
Under G6C U16C A42U G52U stands 0.634; under U7A A42G G68C, no more than 0.5.
As for G6C U16A G18C C22G C49U, the figure is no more than 0.5.
Turning to U7A A21G C61G C66G, the yeast fitness was no more than 0.5.
Take G6C U8C G25A: the yeast fitness was 0.581.
As for U7A A20G G23A U26G A65G C66G, the figure is no more than 0.5; as for G6U G63C, 0.615.
Under G6C U8C C34G A45G A65U stands no more than 0.5; under U7A A57U, 0.572; under U7A A14G G18C U54C, no more than 0.5.
Under G6C U64A stands 0.853; under G6C U7C G48A, 0.614.
As to U7A A20C A69C, the yeast fitness was determined as 0.609.
Under G6C U8G G10C A37G C62U U64A stands 0.504; under G6U G44C, 0.755; under U7A A43U, 0.622.
As for U7A C11A A21C C29U C49U, the figure is 0.544; as for U7A A21G U28A C29U G58A, 0.598; as for U7A A15U G67A, no more than 0.5.
Consider U7A A21C C31G, for which the yeast fitness was no more than 0.5.
Regarding G6C U19C C22A U35C A69U, the yeast fitness was no more than 0.5.
For the variant U7A A36C A57C, the yeast fitness is no more than 0.5.
As for G6C U32A, the figure is 0.756.
As for G6C U8C A42G, the figure is 0.575; as for G6C G52A C55G, no more than 0.5.
Under G6C G38C C46A stands 0.54; under G6C U19C C29U G38C U47C, no more than 0.5.
In the case of G6C U19C G38C G44C C46A, the yeast fitness is no more than 0.5.
Under G6C U8C G41C G51C stands no more than 0.5; under G6C G39C, 0.7; under G6C U7G G17C C49U G58C C61A A65U, no more than 0.5.
Under G6C U16C G41C G51A C55U stands no more than 0.5; under G6C U8C C60A C62U, no more than 0.5.
As for G6C G41A C62U, the figure is no more than 0.5; as for G6U, 0.918; as for G6C U8C A21C, no more than 0.5.
In the case of U7A A15G G23A G25A A69C, the yeast fitness is no more than 0.5.
As for G6C U13A C24U C31A U54C, the figure is no more than 0.5.
Under G6C G41A A43G C60U A70C stands no more than 0.5; under G6C U8C C49A, no more than 0.5.
U7A A14C C30A A36G C62U G63A A70U: the yeast fitness is no more than 0.5.
Under G6C U16A G18C C22G G52C G68A stands no more than 0.5; under G6U U35G A69U, 1.03.
Under U7A A37U G50A U53C C62A A69U stands no more than 0.5; under U7A A45C, 0.737; under G6C G39C C55G, no more than 0.5.
As for U7A A15U G63A G67A, the figure is no more than 0.5; as for G6C U8C C29G C61U, no more than 0.5.
